Five compounds from ChEMBL document CHEMBL2424622, “Development of amino-pyrimidine inhibitors of c-Jun N-terminal kinase (JNK): kinase profiling guided optimization of a 1,2,3-benzotriazole lead” (Bioorg Med Chem Lett, 2013) can be followed below.

Assay [1] addresses T1, Serine/threonine-protein kinase Nek5 (Homo sapiens) (UniProt Q6P3R8).
T1 sequence (whole entry): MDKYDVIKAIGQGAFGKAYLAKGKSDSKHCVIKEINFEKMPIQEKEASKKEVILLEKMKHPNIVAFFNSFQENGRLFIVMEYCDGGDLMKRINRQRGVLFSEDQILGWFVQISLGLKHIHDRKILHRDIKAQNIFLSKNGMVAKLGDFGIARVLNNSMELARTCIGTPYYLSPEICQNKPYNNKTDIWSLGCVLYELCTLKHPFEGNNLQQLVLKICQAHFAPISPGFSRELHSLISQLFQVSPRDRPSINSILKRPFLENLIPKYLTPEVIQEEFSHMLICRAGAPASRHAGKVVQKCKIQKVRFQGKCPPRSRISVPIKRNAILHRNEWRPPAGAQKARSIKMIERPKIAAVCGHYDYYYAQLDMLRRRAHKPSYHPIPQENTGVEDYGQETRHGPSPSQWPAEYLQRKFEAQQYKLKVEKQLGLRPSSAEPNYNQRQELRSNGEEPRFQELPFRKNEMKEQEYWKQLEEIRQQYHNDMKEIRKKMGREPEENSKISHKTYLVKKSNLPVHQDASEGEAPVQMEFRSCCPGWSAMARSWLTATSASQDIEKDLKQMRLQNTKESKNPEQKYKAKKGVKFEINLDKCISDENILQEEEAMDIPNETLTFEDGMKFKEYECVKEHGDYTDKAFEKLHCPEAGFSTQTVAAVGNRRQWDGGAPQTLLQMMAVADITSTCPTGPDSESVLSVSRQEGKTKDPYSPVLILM
In words: Competitive binding affinity to NEK5 (unknown origin) at 10 uM in presence of ATP relative to control.

The target of assay [2] is T2, Ephrin type-B receptor 2 (Homo sapiens) (UniProt P29323).
T2 sequence (whole entry): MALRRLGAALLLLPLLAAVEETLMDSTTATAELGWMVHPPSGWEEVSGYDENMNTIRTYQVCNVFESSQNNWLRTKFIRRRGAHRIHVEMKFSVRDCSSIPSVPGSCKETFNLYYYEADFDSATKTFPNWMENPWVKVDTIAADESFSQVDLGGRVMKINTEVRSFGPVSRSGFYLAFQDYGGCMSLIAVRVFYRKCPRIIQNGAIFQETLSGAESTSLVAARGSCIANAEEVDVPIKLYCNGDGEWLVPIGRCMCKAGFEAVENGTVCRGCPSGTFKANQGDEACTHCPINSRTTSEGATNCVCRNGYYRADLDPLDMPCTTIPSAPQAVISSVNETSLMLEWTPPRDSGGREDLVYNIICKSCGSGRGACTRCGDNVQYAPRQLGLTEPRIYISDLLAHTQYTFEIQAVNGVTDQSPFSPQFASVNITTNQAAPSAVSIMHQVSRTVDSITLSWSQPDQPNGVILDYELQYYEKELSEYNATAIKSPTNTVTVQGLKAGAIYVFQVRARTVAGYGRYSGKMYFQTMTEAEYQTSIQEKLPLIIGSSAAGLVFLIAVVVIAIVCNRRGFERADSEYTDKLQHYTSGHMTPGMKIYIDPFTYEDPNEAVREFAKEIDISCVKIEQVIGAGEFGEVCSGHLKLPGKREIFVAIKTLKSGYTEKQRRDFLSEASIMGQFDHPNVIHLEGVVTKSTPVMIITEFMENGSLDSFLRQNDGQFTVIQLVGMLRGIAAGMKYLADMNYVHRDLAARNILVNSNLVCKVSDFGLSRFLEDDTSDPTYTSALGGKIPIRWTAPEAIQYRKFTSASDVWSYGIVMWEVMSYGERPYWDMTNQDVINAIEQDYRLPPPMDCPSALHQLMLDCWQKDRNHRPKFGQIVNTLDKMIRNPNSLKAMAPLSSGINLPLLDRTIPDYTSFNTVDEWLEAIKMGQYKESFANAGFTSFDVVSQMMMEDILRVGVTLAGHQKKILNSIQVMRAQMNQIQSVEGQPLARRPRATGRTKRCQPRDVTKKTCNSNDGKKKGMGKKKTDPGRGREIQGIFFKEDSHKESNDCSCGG
As to the kind of experiment: Competitive binding affinity to EPHB2 (unknown origin) at 10 uM in presence of ATP relative to control. A digest of the protocol:
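In vitro ATP-site competition binding assay, part of profiling against a diverse panel of 128 kinases. Each compound was tested at a single concentration of 10 µM. Kinome selectivity was summarized as S15 selectivity scores.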

For the next assay, the species on record is Homo sapiens. In words: Competitive binding affinity to EGFR E746 to A750 deletion mutant (unknown origin) at 10 uM in presence of ATP relative to control. A digest of the protocol:
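Screened at 10 µM in an in vitro ATP-site competition binding assay across a diverse panel of 128 kinases, with this kinase as one panel member. Readout is binding relative to control.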

Assay [3] addresses Casein kinase I isoform delta (Homo sapiens) (UniProt P48730). As to the kind of experiment: Competitive binding affinity to CSNK1D (unknown origin) at 10 uM in presence of ATP relative to control.
In assay [4] the target is Cyclin-dependent kinase 2 (Homo sapiens) (UniProt P24941). In words: Competitive binding affinity to CDK2 (unknown origin) at 10 uM in presence of ATP relative to control. A digest of the protocol:
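In vitro ATP-site competition binding assay across a diverse panel of 128 kinases, with each compound tested at a single concentration. Kinase binding is expressed relative to control.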

Assay [5] deals with Ribosomal protein S6 kinase alpha-4 (Homo sapiens) (UniProt O75676). In words: Competitive binding affinity to RPS6KA4 kinase domain 2 (unknown origin) at 10 uM in presence of ATP relative to control.
Sequence of Ribosomal protein S6 kinase alpha-4 (Homo sapiens) (O75676 whole entry, looked up, the tested form may be a part): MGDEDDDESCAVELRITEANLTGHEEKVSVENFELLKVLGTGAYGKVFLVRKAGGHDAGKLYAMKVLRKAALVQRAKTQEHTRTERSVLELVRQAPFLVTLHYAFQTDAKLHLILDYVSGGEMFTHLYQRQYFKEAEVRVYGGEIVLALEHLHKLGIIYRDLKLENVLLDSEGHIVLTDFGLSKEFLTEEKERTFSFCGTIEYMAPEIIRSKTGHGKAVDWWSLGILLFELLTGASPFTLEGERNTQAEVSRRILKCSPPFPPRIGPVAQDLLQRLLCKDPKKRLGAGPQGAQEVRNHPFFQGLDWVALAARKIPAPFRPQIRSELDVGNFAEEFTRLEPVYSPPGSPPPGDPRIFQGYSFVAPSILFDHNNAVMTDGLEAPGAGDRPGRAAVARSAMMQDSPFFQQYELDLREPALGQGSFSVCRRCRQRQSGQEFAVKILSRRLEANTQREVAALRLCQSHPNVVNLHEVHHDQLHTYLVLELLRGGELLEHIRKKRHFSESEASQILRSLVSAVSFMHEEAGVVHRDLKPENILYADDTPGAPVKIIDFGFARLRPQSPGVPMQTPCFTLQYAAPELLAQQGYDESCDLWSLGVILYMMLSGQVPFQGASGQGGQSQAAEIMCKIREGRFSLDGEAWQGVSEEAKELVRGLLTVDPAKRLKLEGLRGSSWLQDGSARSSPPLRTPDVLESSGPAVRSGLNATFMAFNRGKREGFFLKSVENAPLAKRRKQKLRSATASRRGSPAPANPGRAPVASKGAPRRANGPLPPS
The target in assay [6] is T3, Receptor-interacting serine/threonine-protein kinase 1 (Homo sapiens) (UniProt Q13546).
T3 sequence (whole entry): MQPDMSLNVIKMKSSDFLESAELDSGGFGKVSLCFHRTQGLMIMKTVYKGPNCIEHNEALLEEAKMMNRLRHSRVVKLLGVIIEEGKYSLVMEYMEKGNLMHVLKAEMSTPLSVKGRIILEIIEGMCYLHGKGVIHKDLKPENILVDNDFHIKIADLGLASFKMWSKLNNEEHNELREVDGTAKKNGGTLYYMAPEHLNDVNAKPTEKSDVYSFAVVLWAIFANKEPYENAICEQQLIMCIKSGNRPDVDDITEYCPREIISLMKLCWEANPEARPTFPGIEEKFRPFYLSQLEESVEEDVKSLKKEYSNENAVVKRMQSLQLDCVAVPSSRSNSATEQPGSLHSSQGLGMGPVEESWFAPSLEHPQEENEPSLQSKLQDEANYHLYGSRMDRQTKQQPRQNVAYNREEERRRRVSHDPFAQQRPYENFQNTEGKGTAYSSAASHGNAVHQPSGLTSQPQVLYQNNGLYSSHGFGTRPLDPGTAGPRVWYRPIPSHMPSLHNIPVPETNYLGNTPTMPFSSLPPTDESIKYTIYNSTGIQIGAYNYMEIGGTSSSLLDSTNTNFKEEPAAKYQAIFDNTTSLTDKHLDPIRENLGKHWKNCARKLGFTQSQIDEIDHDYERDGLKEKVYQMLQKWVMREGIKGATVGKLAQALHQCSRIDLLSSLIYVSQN
As to the kind of experiment: Competitive binding affinity to RIPK1 (unknown origin) at 10 uM in presence of ATP relative to control.

Sequence of Casein kinase I isoform delta (Homo sapiens) (P48730 whole entry, looked up, canonical isoform): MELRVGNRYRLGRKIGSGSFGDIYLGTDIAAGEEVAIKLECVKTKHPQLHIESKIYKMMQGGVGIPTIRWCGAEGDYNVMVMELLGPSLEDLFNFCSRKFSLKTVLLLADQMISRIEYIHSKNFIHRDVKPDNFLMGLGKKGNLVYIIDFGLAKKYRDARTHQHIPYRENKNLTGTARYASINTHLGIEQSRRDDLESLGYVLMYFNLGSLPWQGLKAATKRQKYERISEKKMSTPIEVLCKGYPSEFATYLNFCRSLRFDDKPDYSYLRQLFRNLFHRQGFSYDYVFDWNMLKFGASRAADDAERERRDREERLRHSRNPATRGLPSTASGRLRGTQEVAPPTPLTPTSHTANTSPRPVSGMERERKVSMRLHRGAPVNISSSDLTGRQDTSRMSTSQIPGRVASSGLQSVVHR

In the case of `CS(=O)(=O)CCCOc1cccc2c1ccn2-c1ccnc(N[C@H]2CC[C@H](C(=O)N3CCC(O)CC3)CC2)n1`, the inhibition – broadly, the share of the control response that was lost under treatment – in assay [1] is over 85%.
Consider `O[C@H]1CC[C@H](Nc2nccc(-n3ccc4ccccc43)n2)CC1`, for which the inhibition in assay [2] is under 50%; in the assay listed under Homo sapiens, under 50%; in assay [3], 91%; in assay [4] it was 90%; in assay [5], under 50%; in assay [6], under 50%. Besides, in assay [1], the inhibition was under 50%.
`O[C@H]1CC[C@H](Nc2nccc(-n3ncc4ccccc43)n2)CC1`: the inhibition in assay [2] is under 50%; in the assay listed under Homo sapiens, 99%; in assay [3], 96%; in assay [4], 94%; in assay [5], under 50%; in assay [6] it was under 50%. Also, the inhibition in assay [1] was 71%.
On to `O[C@H]1CC[C@H](Nc2nccc(-c3n[nH]c4ccccc34)n2)CC1`, for which the inhibition in assay [2] is under 50%; in the assay filed under Homo sapiens, under 50%; in assay [3], 100%; in assay [4] it was 100%.
Consider `O[C@H]1CC[C@H](Nc2nccc(-n3nnc4ccccc43)n2)CC1`, for which the inhibition in assay [2] was under 50%; in the assay listed under Homo sapiens, under 50%; in assay [3], 100%; in assay [4] it was 94%; in assay [5] it was 94%; in assay [6], under 50%. Further, the inhibition in assay [1] came to 95%.
